From ChEMBL document CHEMBL4229371, “Discovery of [1,2,4]triazolo[3,4-b][1,3,4]thiadiazole derivatives as novel, potent and selective c-Met kinase inhibitors: Synthesis, SAR study, and biological activity” (Eur J Med Chem, 2018)

Tests used:
EBC-1 [1] = assay: Antiproliferative activity against human EBC1 cells after 72 hrs by Cell Titer-Glo assay; type: functional, cell-based; details: EBC-1, 72 h
Procedure, shortened: (§1)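 Cell Titer-Glo viability assay. Exponentially growing cells were plated at 4000 per well in RPMI-1640 with 10% FPS and incubated 12 h at 37 °C in 5% CO2. Compound was then added at the indicated final concentrations and cells were held 72 h at 37 °C in 5% CO2. CTG reagent was applied for 10 min at room temperature. Inhibition % = (1 − Vsample/Vvehicle control) × 100.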

EBC-1 [2] = assay: Antiproliferative activity against human EBC1 cells at 5 uM after 72 hrs by Cell Titer-Glo assay; type: functional; procedure, shortened: as §1
MKN-45 [3] = assay: Antiproliferative activity against human MKN45 cells at 5 uM after 72 hrs by Cell Titer-Glo assay; type: functional; procedure, shortened: as §1
EBC-1 [4] = assay: Antiproliferative activity against human EBC1 cells at 1 uM after 72 hrs by Cell Titer-Glo assay; type: functional; procedure, shortened: as §1
SNU-5 = assay: Antiproliferative activity against human SNU5 cells at 5 uM after 72 hrs by Cell Titer-Glo assay; type: functional; procedure, shortened: as §1
[5] = target: T1, Hepatocyte growth factor receptor (Homo sapiens, UniProt P08581); assay: Inhibition of GST-tagged human c-MET preincubated for 20 mins followed by [33P]-ATP addition and measured after 2 hrs by Hot-Spot kinase assay
MKN-45 [6] = assay: Antiproliferative activity against human MKN45 cells at 1 uM after 72 hrs by Cell Titer-Glo assay; type: functional; procedure, shortened: as §1
[7] = target: Vascular endothelial growth factor receptor 1 (Homo sapiens) (UniProt P17948); assay: Inhibition of GST-tagged human FLT1 at 5 uM preincubated for 20 mins followed by [33P]-ATP addition measured after 2 hrs by Hot-Spot kinase assay
Procedure, shortened: (§2)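 Radiometric filter-binding assay with 5 nM human GST-tagged kinase and substrate. Buffer was 20 mM Hepes pH 7.5, 10 mM MgCl2, 1 mM EGTA, 0.02% Brij35, 0.02 mg/mL BSA, 0.1 mM Na3VO4, 2 mM DTT and 1% DMSO. Compound in DMSO was preincubated with kinase for 20 min at room temperature. 33P-ATP was then added and the reaction ran 2 h at room temperature. IC50 values came from curve fitting.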

[8] = target: Angiopoietin-1 receptor (Homo sapiens) (UniProt Q02763); assay: Inhibition of GST-tagged human TIE2 at 5 uM preincubated for 20 mins followed by [33P]-ATP addition measured after 2 hrs by Hot-Spot kinase assay; procedure, shortened: as §2
[9] = target: T1, Hepatocyte growth factor receptor; assay: Inhibition of HGF-induced c-MET phosphorylation at Tyr1234/1235 in human MKN45 cells after 1 hr by Western blot analysis; type: cell-based
Procedure, shortened: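 MKN45 cells were plated at 2x10^4 per well in RPMI-1640 with 10% FPS and treated with a range of doses for 1 h. Lysis was in ice-cold RIPA with protease inhibitors. Lysate holding 30 µg protein (BCA) was run on SDS-PAGE and blotted to PVDF. Membranes were blocked in 5% skim milk, given primary antibody overnight at 4 °C, then HRP secondary for 1 h at room temperature, and read by ECL.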

[10] = target: Platelet-derived growth factor receptor alpha (Homo sapiens) (UniProt P16234); assay: Inhibition of GST-tagged human PDGFRalpha at 5 uM preincubated for 20 mins followed by [33P]-ATP addition measured after 2 hrs by Hot-Spot kinase assay; procedure, shortened: as §2
[11] = target: Tyrosine-protein kinase ABL1 (Homo sapiens) (UniProt P00519); assay: Inhibition of GST-tagged human ABL1 at 5 uM preincubated for 20 mins followed by [33P]-ATP addition measured after 2 hrs by Hot-Spot kinase assay; procedure, shortened: as §2
[12] = target: BDNF/NT-3 growth factors receptor (Homo sapiens) (UniProt Q16620); assay: Inhibition of GST-tagged human TRKB at 5 uM preincubated for 20 mins followed by [33P]-ATP addition measured after 2 hrs by Hot-Spot kinase assay; procedure, shortened: as §2
[13] = target: ALK tyrosine kinase receptor (Homo sapiens) (UniProt Q9UM73); assay: Inhibition of GST-tagged human ALK at 5 uM preincubated for 20 mins followed by [33P]-ATP addition measured after 2 hrs by Hot-Spot kinase assay; procedure, shortened: as §2
[14] = target: Mast/stem cell growth factor receptor Kit (Homo sapiens) (UniProt P10721); assay: Inhibition of GST-tagged human c-KIT at 5 uM preincubated for 20 mins followed by [33P]-ATP addition measured after 2 hrs by Hot-Spot kinase assay; procedure, shortened: as §2
[15] = target: T2, Receptor-type tyrosine-protein kinase FLT3 (Homo sapiens, UniProt P36888); assay: Inhibition of GST-tagged human FLT3 preincubated for 20 mins followed by [33P]-ATP addition measured after 2 hrs by Hot-Spot kinase assay; procedure, shortened: as §2
T2 sequence (P36888 whole entry): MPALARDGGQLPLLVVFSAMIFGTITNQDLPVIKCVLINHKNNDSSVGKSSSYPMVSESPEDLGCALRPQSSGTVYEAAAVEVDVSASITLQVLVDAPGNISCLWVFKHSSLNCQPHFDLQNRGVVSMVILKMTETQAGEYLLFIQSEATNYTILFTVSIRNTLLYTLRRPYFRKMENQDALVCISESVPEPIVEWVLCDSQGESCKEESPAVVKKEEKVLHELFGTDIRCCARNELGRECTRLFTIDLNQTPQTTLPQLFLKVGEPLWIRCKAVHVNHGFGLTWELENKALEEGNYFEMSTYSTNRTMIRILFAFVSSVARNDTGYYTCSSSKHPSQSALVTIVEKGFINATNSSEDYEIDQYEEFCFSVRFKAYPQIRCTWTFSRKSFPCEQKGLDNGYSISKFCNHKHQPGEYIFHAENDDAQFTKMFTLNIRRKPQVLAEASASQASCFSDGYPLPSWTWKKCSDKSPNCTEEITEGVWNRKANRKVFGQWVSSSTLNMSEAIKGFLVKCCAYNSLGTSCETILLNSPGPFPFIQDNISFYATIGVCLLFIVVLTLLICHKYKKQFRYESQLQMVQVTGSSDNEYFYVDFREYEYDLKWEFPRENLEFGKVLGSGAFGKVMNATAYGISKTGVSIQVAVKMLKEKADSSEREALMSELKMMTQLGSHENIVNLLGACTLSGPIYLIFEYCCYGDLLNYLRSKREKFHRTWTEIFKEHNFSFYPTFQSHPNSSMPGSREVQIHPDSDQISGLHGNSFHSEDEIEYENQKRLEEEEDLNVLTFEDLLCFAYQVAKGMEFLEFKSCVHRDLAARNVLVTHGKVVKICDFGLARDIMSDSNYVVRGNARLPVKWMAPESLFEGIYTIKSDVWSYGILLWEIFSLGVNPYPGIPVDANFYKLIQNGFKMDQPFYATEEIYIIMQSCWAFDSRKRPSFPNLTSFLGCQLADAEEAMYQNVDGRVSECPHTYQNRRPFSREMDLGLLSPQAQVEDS

[16] = target: Receptor-type tyrosine-protein kinase FLT3 (Homo sapiens) (UniProt P36888); assay: Inhibition of GST-tagged human FLT3 at 5 uM preincubated for 20 mins followed by [33P]-ATP addition measured after 2 hrs by Hot-Spot kinase assay; procedure, shortened: as §2
[17] = target: Tyrosine-protein kinase Lck (Homo sapiens) (UniProt P06239); assay: Inhibition of GST-tagged human LCK at 5 uM preincubated for 20 mins followed by [33P]-ATP addition measured after 2 hrs by Hot-Spot kinase assay; procedure, shortened: as §2
[18] = target: Tyrosine-protein kinase receptor UFO (Homo sapiens) (UniProt P30530); assay: Inhibition of GST-tagged human AXL at 5 uM preincubated for 20 mins followed by [33P]-ATP addition measured after 2 hrs by Hot-Spot kinase assay; procedure, shortened: as §2
[19] = target: Proto-oncogene tyrosine-protein kinase receptor Ret (Homo sapiens) (UniProt P07949); assay: Inhibition of GST-tagged human RET at 5 uM preincubated for 20 mins followed by [33P]-ATP addition measured after 2 hrs by Hot-Spot kinase assay; procedure, shortened: as §2
[20] = target: Vascular endothelial growth factor receptor 2 (Homo sapiens) (UniProt P35968); assay: Inhibition of GST-tagged human KDR at 5 uM preincubated for 20 mins followed by [33P]-ATP addition measured after 2 hrs by Hot-Spot kinase assay; procedure, shortened: as §2

T1 sequence (P08581 whole entry): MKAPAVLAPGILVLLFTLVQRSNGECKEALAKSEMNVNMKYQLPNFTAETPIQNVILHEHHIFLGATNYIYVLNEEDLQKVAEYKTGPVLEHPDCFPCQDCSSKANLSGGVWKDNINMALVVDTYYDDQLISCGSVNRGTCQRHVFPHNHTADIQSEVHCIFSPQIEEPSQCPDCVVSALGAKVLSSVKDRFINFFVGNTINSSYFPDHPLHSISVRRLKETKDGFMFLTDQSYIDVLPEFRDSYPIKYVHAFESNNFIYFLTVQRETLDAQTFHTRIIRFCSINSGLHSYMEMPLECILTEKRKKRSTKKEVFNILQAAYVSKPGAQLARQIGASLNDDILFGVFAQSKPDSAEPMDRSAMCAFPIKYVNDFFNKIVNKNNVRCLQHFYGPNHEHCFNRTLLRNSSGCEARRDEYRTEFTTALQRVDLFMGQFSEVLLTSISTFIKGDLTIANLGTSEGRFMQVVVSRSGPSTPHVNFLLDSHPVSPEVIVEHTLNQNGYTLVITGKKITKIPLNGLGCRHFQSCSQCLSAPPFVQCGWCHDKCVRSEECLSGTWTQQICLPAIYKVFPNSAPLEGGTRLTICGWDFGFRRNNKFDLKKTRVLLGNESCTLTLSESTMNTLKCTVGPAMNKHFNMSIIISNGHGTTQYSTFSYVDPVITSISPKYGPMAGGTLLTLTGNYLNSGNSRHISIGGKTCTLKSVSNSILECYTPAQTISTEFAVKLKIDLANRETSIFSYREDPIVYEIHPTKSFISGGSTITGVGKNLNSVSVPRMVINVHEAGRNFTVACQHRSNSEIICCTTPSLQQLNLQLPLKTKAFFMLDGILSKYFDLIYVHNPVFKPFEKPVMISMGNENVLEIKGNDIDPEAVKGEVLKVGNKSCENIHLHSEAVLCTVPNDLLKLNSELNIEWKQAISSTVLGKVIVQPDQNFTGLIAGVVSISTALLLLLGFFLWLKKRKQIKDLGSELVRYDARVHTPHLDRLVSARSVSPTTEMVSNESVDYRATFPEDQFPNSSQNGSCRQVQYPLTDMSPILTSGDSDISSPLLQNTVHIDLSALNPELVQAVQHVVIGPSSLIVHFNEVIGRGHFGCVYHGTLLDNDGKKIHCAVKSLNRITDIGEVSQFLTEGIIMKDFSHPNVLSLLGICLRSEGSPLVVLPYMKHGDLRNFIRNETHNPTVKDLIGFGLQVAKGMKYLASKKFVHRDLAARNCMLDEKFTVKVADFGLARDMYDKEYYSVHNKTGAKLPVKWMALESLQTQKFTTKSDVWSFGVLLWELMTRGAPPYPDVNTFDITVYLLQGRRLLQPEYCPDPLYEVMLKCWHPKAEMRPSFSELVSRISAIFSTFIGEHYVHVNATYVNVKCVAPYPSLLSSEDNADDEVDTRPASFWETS
Tyrosine-protein kinase receptor UFO (Homo sapiens), sequence (P30530 whole entry): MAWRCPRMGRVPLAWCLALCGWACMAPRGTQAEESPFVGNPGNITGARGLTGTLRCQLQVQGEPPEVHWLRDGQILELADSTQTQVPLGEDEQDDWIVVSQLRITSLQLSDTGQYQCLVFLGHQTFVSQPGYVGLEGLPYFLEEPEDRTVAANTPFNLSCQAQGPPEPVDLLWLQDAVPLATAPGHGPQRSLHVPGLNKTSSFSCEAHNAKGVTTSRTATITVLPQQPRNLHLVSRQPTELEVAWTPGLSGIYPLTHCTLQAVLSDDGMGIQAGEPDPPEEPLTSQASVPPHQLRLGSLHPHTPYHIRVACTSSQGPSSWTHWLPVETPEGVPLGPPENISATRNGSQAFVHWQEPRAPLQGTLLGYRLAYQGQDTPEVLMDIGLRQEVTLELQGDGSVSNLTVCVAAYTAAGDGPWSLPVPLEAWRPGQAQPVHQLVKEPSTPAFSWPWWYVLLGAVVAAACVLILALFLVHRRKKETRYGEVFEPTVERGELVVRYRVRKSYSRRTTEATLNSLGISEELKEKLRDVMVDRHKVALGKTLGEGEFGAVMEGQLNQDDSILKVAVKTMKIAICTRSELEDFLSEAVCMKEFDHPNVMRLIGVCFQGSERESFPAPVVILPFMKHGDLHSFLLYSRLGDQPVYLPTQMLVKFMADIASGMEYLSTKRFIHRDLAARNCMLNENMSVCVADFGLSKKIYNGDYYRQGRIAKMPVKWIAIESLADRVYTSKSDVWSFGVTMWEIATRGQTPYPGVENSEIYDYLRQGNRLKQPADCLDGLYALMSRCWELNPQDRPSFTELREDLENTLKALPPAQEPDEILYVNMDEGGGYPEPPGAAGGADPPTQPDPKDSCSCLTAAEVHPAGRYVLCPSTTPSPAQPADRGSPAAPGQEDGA
Platelet-derived growth factor receptor alpha (Homo sapiens), sequence (P16234 whole entry): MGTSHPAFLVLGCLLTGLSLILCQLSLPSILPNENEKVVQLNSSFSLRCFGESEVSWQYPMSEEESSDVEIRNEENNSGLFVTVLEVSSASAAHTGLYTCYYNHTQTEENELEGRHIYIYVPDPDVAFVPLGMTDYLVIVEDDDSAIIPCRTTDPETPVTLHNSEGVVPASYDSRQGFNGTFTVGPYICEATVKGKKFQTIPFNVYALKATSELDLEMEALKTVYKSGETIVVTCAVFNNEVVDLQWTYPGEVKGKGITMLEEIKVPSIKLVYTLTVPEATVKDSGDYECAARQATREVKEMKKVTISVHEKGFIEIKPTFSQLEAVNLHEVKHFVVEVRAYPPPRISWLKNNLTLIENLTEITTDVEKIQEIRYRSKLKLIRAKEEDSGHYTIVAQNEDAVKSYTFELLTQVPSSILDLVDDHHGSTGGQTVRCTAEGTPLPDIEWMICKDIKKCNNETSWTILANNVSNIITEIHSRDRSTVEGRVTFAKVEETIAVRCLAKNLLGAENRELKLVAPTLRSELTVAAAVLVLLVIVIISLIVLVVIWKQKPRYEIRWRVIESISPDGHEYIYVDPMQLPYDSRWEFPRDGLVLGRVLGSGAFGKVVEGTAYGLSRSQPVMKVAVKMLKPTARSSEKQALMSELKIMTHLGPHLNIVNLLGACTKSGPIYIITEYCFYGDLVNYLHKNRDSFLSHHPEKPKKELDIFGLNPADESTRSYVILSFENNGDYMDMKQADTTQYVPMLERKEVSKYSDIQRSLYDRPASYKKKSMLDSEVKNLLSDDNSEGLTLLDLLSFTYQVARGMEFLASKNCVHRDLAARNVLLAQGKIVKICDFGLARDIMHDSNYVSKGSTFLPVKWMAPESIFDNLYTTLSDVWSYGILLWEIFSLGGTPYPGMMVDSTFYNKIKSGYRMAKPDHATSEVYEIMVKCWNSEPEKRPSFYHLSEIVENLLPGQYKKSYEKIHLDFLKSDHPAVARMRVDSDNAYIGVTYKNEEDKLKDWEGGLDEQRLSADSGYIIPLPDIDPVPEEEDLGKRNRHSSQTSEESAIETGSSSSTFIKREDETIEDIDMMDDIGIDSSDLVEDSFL
Angiopoietin-1 receptor (Homo sapiens), sequence (Q02763 whole entry): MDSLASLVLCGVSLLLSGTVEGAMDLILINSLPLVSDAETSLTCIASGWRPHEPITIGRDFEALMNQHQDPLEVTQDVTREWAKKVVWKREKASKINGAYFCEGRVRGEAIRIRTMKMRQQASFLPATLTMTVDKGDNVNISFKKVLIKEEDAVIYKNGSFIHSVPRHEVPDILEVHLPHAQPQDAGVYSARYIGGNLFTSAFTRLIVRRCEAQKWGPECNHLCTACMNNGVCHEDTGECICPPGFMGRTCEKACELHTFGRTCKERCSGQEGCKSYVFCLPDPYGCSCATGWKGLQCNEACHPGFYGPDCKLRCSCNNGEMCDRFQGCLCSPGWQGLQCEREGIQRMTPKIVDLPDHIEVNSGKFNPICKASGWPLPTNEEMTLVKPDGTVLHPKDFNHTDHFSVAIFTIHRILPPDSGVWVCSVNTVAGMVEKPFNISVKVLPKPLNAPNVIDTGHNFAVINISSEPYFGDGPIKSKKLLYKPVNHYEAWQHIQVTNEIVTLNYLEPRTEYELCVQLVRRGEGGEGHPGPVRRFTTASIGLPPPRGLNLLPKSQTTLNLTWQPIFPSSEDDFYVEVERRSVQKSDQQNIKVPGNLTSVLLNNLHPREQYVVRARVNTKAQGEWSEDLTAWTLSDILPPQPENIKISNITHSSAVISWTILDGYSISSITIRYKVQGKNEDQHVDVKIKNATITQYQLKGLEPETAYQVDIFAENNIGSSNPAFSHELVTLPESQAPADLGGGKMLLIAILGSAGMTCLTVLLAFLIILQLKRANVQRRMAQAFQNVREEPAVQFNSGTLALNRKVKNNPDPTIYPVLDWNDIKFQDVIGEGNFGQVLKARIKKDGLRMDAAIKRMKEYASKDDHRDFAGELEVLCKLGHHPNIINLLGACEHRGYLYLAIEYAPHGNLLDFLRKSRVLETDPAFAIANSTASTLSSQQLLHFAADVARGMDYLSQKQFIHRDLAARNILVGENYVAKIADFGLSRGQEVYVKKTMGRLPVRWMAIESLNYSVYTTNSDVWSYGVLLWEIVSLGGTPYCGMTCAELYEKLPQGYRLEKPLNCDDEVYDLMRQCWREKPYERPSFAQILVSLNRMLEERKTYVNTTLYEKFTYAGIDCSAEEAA
Tyrosine-protein kinase Lck (Homo sapiens), sequence (P06239 2-509 limits assumed): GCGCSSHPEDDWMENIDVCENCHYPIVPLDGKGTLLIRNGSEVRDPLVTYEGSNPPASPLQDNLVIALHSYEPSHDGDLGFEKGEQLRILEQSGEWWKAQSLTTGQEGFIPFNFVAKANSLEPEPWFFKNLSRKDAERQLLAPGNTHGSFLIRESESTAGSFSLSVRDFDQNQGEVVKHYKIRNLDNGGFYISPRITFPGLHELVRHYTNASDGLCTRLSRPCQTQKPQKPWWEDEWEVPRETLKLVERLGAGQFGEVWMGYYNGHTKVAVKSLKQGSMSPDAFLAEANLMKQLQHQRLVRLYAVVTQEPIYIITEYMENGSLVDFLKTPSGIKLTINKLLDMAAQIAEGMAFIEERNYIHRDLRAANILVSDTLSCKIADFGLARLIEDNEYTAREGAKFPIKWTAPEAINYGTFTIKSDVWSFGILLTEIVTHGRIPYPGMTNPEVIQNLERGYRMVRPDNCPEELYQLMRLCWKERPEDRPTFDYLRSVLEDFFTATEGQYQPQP

| SMILES | IC50 (EBC-1 [1]) | Activity (EBC-1 [2]) | Activity (MKN-45 [3]) | Activity (EBC-1 [4]) | Activity (SNU-5) | Activity (MKN-45 [6]) | further results |
| --- | --- | --- | --- | --- | --- | --- | --- |
| COc1ccc2c(OCc3nnc4sc(-c5cc(F)c(F)c(F)c5)nn34)ccnc2c1 | 403 nM | 84.5% | 29.8% | 89.3% | 44.7% |  |  |
| CNC(=O)COc1ccc(Cc2nnc3sc(-c4cnn(C)c4)nn23)cc1 |  |  |  |  |  |  | IC50 [5]: > 10000 nM |
| COc1ccc2c(OCc3nnc4sc(-c5cccn5C)nn34)ccnc2c1 |  | 86.3% | 28.1% | 7.4% | 14.5% |  |  |
| C[C@@H](Oc1cc(-c2cnn(C3CCNCC3)c2)cnc1N)c1c(Cl)ccc(F)c1Cl [CRIZOTINIB] | 39 nM | 94.4% | 77.7% | 93.1% | 80% | 82.6% |  |
| COc1ccc2c(OCc3nnc4sc(-c5ccn(CC6CC6)c5)nn34)ccnc2c1 | 351 nM | 75.9% | 66.6% | 87.2% | 52.2% | 41.1% |  |
| COc1ccc2c(OCc3nnc4sc(-c5ccc(F)cc5)nn34)ccnc2c1 | 187 nM | 83.1% | 71% | 89.4% | 65.8% | 68.5% |  |
| COc1ccc2[nH]c(-c3nn4c(COc5ccnc6cc(OC)ccc56)nnc4s3)cc2c1 | 85.6 nM | 84% | 61.2% | 82.2% | 60% | 75.3% |  |
| COc1cccc(-c2nn3c(COc4ccnc5cc(OC)ccc45)nnc3s2)c1 | 472 nM | 85.4% | 66.6% | 91.5% | 65.7% | 37.8% |  |
| COc1ccc2c(OCc3nnc4sc(-c5cccc(F)c5)nn34)ccnc2c1 | 504 nM | 81.4% | 71.3% | 86.7% | 66.3% | 13.2% |  |
| COc1ccc2c(OCc3nnc4sc(-c5cnn(C)c5)nn34)ccnc2c1 | 88 nM | 84.4% | 71.9% | 90.9% | 68.7% | 73.6% | IC50 [5]: 2.02 nM; inhibition [7]: 0.28%; inhibition [8]: -7.71%; inhibition [9]: Dose-dependent effect; inhibition [10]: -3.29%; inhibition [11]: 14.9%; inhibition [12]: 0.04%; inhibition [13]: -1.59%; inhibition [14]: 10.9%; IC50 [15]: 1370 nM; inhibition [16]: 69.7%; inhibition [17]: -0.81%; inhibition [18]: 11.1%; inhibition [19]: -0.73%; inhibition [20]: -3.93% |
| COc1ccc2c(OCc3nnc4sc(-c5ccn(C6CCCC6)c5)nn34)ccnc2c1 |  | 72.1% | 47.6% | 41.3% | 42% |  |  |
